# Experiments:
# Assay type in all cases: functional
# [1] = system: Mycobacterium tuberculosis; assay: Antimycobacterial activity against Mycobacterium tuberculosis H37Rv at 6.25 ug/ml by BACTEC 460; details: for inhibition at 6.25 µg/mL: Mycobacterium tuberculosis, H37Rv
# U-937 [2] = assay: Cytotoxicity against human U937 cells assessed as cell viability at 1 ug/ml after 24 hrs by MTT assay; details: U-937, 24 h, read-out: Activity
# How it was run: (§1)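 U937 human monocytic cells seeded at 1 × 10⁵ cells/mL and allowed to adhere for 1 h at 37 °C under 5% CO₂. Non-adherent cells were rinsed off with RPMI 1640. Adherent cells were exposed in triplicate to compound, medium alone (live control) or 3% Tween 20 (dead control). MTT (5 mg/mL stock in PBS) was added for 3 h at 37 °C. Formazan was dissolved in 0.4 M HCl/isopropanol and A600 read. Values given as percent viability.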
# U-937 [3] = assay: Cytotoxicity against human U937 cells assessed as cell viability at 1 ug/ml after 72 hrs by MTT assay; details: U-937, 72 h, read-out: Activity; how it was run: as §1
# U-937 [4] = assay: Cytotoxicity against human U937 cells assessed as cell viability at 10 ug/ml after 72 hrs by MTT assay; details: U-937, 72 h, read-out: Activity; how it was run: as §1
# U-937 [5] = assay: Cytotoxicity against human U937 cells assessed as cell viability at 10 ug/ml after 24 hrs by MTT assay; details: U-937, 24 h, read-out: Activity; how it was run: as §1
compound,measurement,setting,value
OC(COC(c1ccccc1)c1cccc2ccccc12)CN1CCN(c2cccc(C(F)(F)F)c2)CC1 (stereo unspecified),inhibition at 6.25 µg/mL,[1],11%
Cc1cc(C(OCC(O)Cn2ccc(C)n2)c2ccncc2)c2cc(Br)ccc2n1 (stereo unspecified),inhibition at 6.25 µg/mL,[1],8%
OC(COC(c1ccccc1)c1cccc2ccccc12)CN1CCN(Cc2ccccc2)CC1 (stereo unspecified),viability at 1 µg/mL,U-937 [2],77%
same,inhibition at 6.25 µg/mL,[1],91%
same,viability at 1 µg/mL,U-937 [3],71%
same,viability at 10 µg/mL,U-937 [4],74%
same,viability at 10 µg/mL,U-937 [5],77%
COCCNCC(O)COC(c1ccncc1)c1cc(C)nc2ccc(Br)cc12 (stereo unspecified),inhibition at 6.25 µg/mL,[1],19%
Cc1cc(C(OCC(O)CN(C)CCO)c2ccncc2)c2cc(Br)ccc2n1 (stereo unspecified),inhibition at 6.25 µg/mL,[1],13%
OC(COC(c1ccccc1)c1cccc2ccccc12)CN1CCN(c2ccc(F)cc2)CC1 (stereo unspecified),inhibition at 6.25 µg/mL,[1],14%
OC(COC(c1ccccc1)c1cccc2ccccc12)CN1CCN(c2ccccn2)CC1 (stereo unspecified),inhibition at 6.25 µg/mL,[1],23%
COc1ccccc1N1CCN(CC(O)COC(c2ccccc2)c2cccc3ccccc23)CC1 (stereo unspecified),viability at 1 µg/mL,U-937 [2],81%
same,inhibition at 6.25 µg/mL,[1],90%
same,viability at 1 µg/mL,U-937 [3],64%
same,viability at 10 µg/mL,U-937 [4],62%
same,viability at 10 µg/mL,U-937 [5],81%
OC(COC(c1ccccc1)c1cccc2ccccc12)CN1CCN(C(c2ccccc2)c2ccccc2)CC1 (stereo unspecified),viability at 1 µg/mL,U-937 [2],93%
same,inhibition at 6.25 µg/mL,[1],98%
same,viability at 1 µg/mL,U-937 [3],79%
same,viability at 10 µg/mL,U-937 [4],70%
same,viability at 10 µg/mL,U-937 [5],74%
Cc1cc(C(OCC(O)CN2CCN(c3ccccn3)CC2)c2ccncc2)c2cc(Br)ccc2n1 (stereo unspecified),inhibition at 6.25 µg/mL,[1],4%
Cc1cc(C(OCC(O)CNCCN)c2ccncc2)c2cc(Br)ccc2n1 (stereo unspecified),inhibition at 6.25 µg/mL,[1],5%
Cc1cc(C(OCC(O)Cn2cncn2)c2ccncc2)c2cc(Br)ccc2n1 (stereo unspecified),inhibition at 6.25 µg/mL,[1],10%
Cc1cc(C(OCC(O)Cn2cccn2)c2ccncc2)c2cc(Br)ccc2n1 (stereo unspecified),inhibition at 6.25 µg/mL,[1],9%
COc1cccc(N2CCN(CC(O)COC(c3ccccc3)c3cccc4ccccc34)CC2)c1 (stereo unspecified),viability at 1 µg/mL,U-937 [2],100%
same,inhibition at 6.25 µg/mL,[1],99%
same,viability at 1 µg/mL,U-937 [3],100%
same,viability at 10 µg/mL,U-937 [4],63%
same,viability at 10 µg/mL,U-937 [5],82%
Cc1cc(C(OCC(O)CNc2nnn[nH]2)c2ccncc2)c2cc(Br)ccc2n1 (stereo unspecified),inhibition at 6.25 µg/mL,[1],20%
"Cc1cc(C(OCC(O)CNc2ncn[nH]2)c2ccncc2)c2cc(Br)ccc2n1 (stereo in doubt; 12) [1-(1H-1,2,4-TRIAZOL-5-YLAMINO)-3-((6-BROMO-2-METHYLQUINOLIN-4-YL)(PYRIDIN-4-YL)METHOXY)PROPAN-2-OL (STRUCTURAL MIX)]",inhibition at 6.25 µg/mL,[1],22%
OC(COC(c1ccccc1)c1cccc2ccccc12)CN1CCN(c2ccc(Cl)cc2)CC1 (stereo unspecified),inhibition at 6.25 µg/mL,[1],5%
"Cc1cc(C(OCC(O)CNc2ncn[nH]2)c2ccncc2)c2cc(Br)ccc2n1 (stereo in doubt; 13) [1-(1H-1,2,4-TRIAZOL-5-YLAMINO)-3-((6-BROMO-2-METHYLQUINOLIN-4-YL)(PYRIDIN-4-YL)METHOXY)PROPAN-2-OL (STRUCTURAL MIX)]",inhibition (INH),[1],15%
Cc1cc(C(OCC(O)Cn2ccnc2)c2ccncc2)c2cc(Br)ccc2n1 (stereo unspecified),inhibition at 6.25 µg/mL,[1],7%
OC(COC(c1ccccc1)c1cccc2ccccc12)CN1CCN(c2ccc(Cl)c(Cl)c2)CC1 (stereo unspecified),inhibition at 6.25 µg/mL,[1],4%
